Data as given in ChEMBL document CHEMBL1134569, “Synthesis and in vitro and in vivo antimalarial activity of new 4-anilinoquinolines” (J Med Chem, 2001).

Tests used:
[1] = Cytotoxicity upon MPMs (mouse peritoneal macrophages) at 3.1 uM conc.;NT=No Toxicity
Summary of the method: (§1)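 Mouse peritoneal macrophages harvested 48 h after potato-starch stimulation and seeded at 30000 cells/well. After 24 h, washed and exposed to 2-fold drug dilutions in RPMI + 5% FCS (final DMSO below 0.5%) at 37 °C, 5% CO₂, for 7 days. Toxicity scored microscopically as toxic or not versus untreated controls.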

[2] = Cytotoxicity upon MPMs (mouse peritoneal macrophages) at 6.3 uM; summary of the method: as §1
[3] = Cytotoxicity upon MRC-5 cells (diploid embryonic lung cell line) at 12.5 uM; type: cell-based, MRC5; conditions: human
Summary of the method: (§2)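 MRC-5 human diploid embryonic lung cells seeded at 5000/well, washed after 24 h, then given 2-fold drug dilutions in RPMI + 5% FCS (final DMSO below 0.5%). Incubated at 37 °C, 5% CO₂, for 7 days. MTT read-out at 540 nm, scored as percent absorbance reduction versus untreated controls.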

[4] = Cytotoxicity upon MRC-5 cells (diploid embryonic lung cell line) at 3.1 uM; type: cell-based, MRC5; conditions: human; summary of the method: as §2
[5] = Cytotoxicity upon MRC-5 cells (diploid embryonic lung cell line) at 6.3 uM; type: cell-based, MRC5; conditions: human; summary of the method: as §2
[6] = Cytotoxicity upon MPMs (mouse peritoneal macrophages) at 12.5 uM conc.; Toxic; summary of the method: as §1
Plasmodium falciparum [7] = assay: Inhibitory activity against chloroquine-resistant Plasmodium falciparum FcB1R; type: functional, organism-based; conditions: Plasmodium falciparum
[8] = Cytotoxicity upon MPMs (mouse peritoneal macrophages) at 12.5 uM conc.;NT=No Toxicity; summary of the method: as §1
[9] = Cytotoxicity upon MPMs (mouse peritoneal macrophages) at 2 uM; summary of the method: as §1
[10] = Cytotoxicity upon MRC-5 cells (diploid embryonic lung cell line) at 25 uM conc.; type: cell-based, MRC5; conditions: human; summary of the method: as §2
[11] = Cytotoxicity upon MRC-5 cells (diploid embryonic lung cell line) at 1.6 uM conc.; type: cell-based, MRC5; conditions: human; summary of the method: as §2
[12] = Cytotoxicity upon MRC-5 cells (diploid embryonic lung cell line) at 1 uM; type: cell-based, MRC5; conditions: human; summary of the method: as §2
[13] = Cytotoxicity upon MRC-5 cells (diploid embryonic lung cell line) at 32 uM; type: cell-based, MRC5; conditions: human; summary of the method: as §2
[14] = Cytotoxicity upon MRC-5 cells (diploid embryonic lung cell line) at 8 uM; type: cell-based, MRC5; conditions: human; summary of the method: as §2
[15] = Cytotoxicity upon MPMs (mouse peritoneal macrophages) at 2 uM conc.; Toxic; summary of the method: as §1
[16] = Cytotoxicity upon MPMs (mouse peritoneal macrophages) at 32 uM; summary of the method: as §1
[17] = Cytotoxicity upon MPMs (mouse peritoneal macrophages) at 8 uM; summary of the method: as §1
Plasmodium falciparum [18] = assay: Inhibitory activity against chloroquine-resistant Plasmodium falciparum K1; type: functional, organism-based
Plasmodium falciparum [19] = assay: Inhibitory activity against chloroquine-sensitive Plasmodium falciparum THAI

| Structure (SMILES) | NT [1] | NT [2] | cytotoxicity at 12.5 µM [3] [%] | cytotoxicity at 3.1 µM [4] [%] | cytotoxicity at 6.3 µM [5] [%] | Cytotoxicity [6] | IC50 (Plasmodium falciparum [7]) [nM] | NT [8] | NT [9] | cytotoxicity at 25 µM [10] [%] | cytotoxicity at 1.6 µM [11] [%] | cytotoxicity at 1 µM [12] [%] | cytotoxicity at 32 µM [13] [%] | cytotoxicity at 8 µM [14] [%] | Cytotoxicity [15] | Cytotoxicity [16] | Cytotoxicity [17] | IC50 (Plasmodium falciparum [18]) [nM] | IC50 (Plasmodium falciparum [19]) [nM] |
| --- | --- | --- | --- | --- | --- | --- | --- | --- | --- | --- | --- | --- | --- | --- | --- | --- | --- | --- | --- |
| O=C(CN1CCCC1)Nc1cc(CO)cc(Nc2ccnc3cc(Cl)ccc23)c1 | Cytotoxicity upon MPMs at 6.3 uM | Cytotoxicity upon MPMs at 6.3 uM | 0 | 0 | 0 | Toxic | 44 |  |  |  |  |  |  |  |  |  |  |  |  |
| CCN(CC)CCCCC(=O)OCc1cc(NC(=O)CN2CCCCC2)cc(Nc2ccnc3cc(Cl)ccc23)c1 |  | Cytotoxicity upon MPMs at 2 uM |  |  | 13 |  | 141 | Cytotoxicity upon MPMs at 2 uM | Cytotoxicity upon MPMs at 2 uM | 22 | 0 |  |  |  |  |  |  |  |  |
| CN1CCN(CCCCC(=O)OCc2cc(NC(=O)CN3CCCCC3)cc(Nc3ccnc4cc(Cl)ccc34)c2)CC1 |  | Cytotoxicity upon MPMs at 2 uM |  |  | 0 |  | 65.1 | Cytotoxicity upon MPMs at 2 uM | Cytotoxicity upon MPMs at 2 uM | 97 | 0 |  |  |  |  |  |  |  |  |
| CC1CCN(CCC(=O)Nc2cc(CO)cc(Nc3ccnc4cc(Cl)ccc34)c2)CC1 | Cytotoxicity upon MPMs at 6.3 uM | Cytotoxicity upon MPMs at 6.3 uM | 100 | 0 | 0 | Toxic | 136 |  |  |  |  |  |  |  |  |  |  |  |  |
| O=C(CN1CCCCC1)Nc1cc(COC(=O)CCCCBr)cc(Nc2ccnc3cc(Cl)ccc23)c1 |  | Cytotoxicity upon MPMs at 2 uM |  |  | 0 |  | 151 | Cytotoxicity upon MPMs at 2 uM | Cytotoxicity upon MPMs at 2 uM | 0 | 0 |  |  |  |  |  |  |  |  |
| CCN(CC)Cc1cc(NC(=O)CN2CCCCC2)cc(Nc2ccnc3cc(Cl)ccc23)c1 |  |  |  |  |  |  | 8.2 |  |  |  |  | 0 | 100 | 100 | Toxic | Cytotoxicity upon MPMs at 32 uM | Cytotoxicity upon MPMs at 32 uM |  |  |
| O=C(CN1CCCCC1)Nc1cc(COC(=O)CCCCCN2CCCCC2)cc(Nc2ccnc3cc(Cl)ccc23)c1 |  | Cytotoxicity upon MPMs at 2 uM |  |  | 81 |  | 27.4 | Cytotoxicity upon MPMs at 2 uM | Cytotoxicity upon MPMs at 2 uM | 92 | 0 |  |  |  |  |  |  |  |  |
| COc1ccc(CNCc2cc(NC(=O)CN3CCCCC3)cc(Nc3ccnc4cc(Cl)ccc34)c2)cc1 |  |  |  |  |  |  | 4.4 |  |  |  |  | 100 | 100 | 100 | Toxic | Cytotoxicity upon MPMs at 32 uM | Cytotoxicity upon MPMs at 32 uM |  |  |
| CC1CCN(CCCCCCCCCCCC(=O)Nc2cc(CO)cc(Nc3ccnc4cc(Cl)ccc34)c2)CC1 | Cytotoxicity upon MPMs at 6.3 uM | Cytotoxicity upon MPMs at 6.3 uM | 100 | 0 | 0 | Toxic | 86 |  |  |  |  |  |  |  |  |  |  |  |  |
| O=C(CNCc1ccccc1)Nc1cc(CO)cc(Nc2ccnc3cc(Cl)ccc23)c1 | Cytotoxicity upon MPMs at 6.3 uM | Cytotoxicity upon MPMs at 6.3 uM | 0 | 0 | 0 |  | 193 | Cytotoxicity upon MPMs at 6.3 uM |  |  |  |  |  |  |  |  |  |  |  |
| CCN(CC)c1ccc(CN2CCN(Cc3cc(NC(=O)CN4CCCCC4)cc(Nc4ccnc5cc(Cl)ccc45)c3)CC2)cc1 |  |  |  |  |  |  | 11.9 |  |  |  |  | 100 | 100 | 100 | Toxic | Cytotoxicity upon MPMs at 32 uM | Cytotoxicity upon MPMs at 32 uM |  |  |
| O=C(CN1CCCCC1)Nc1cc(COC(=O)c2ccccc2)cc(Nc2ccnc3cc(Cl)ccc23)c1 |  | Cytotoxicity upon MPMs at 2 uM |  |  | 38 | Toxic | 75.5 |  | Cytotoxicity upon MPMs at 2 uM | 66 | 20 |  |  |  |  |  |  |  |  |
| O=C(CN1CCCCC1)Nc1cc(COC(=O)CCCCN2CCCC2)cc(Nc2ccnc3cc(Cl)ccc23)c1 |  | Cytotoxicity upon MPMs at 2 uM |  |  | 83 |  | 23 | Cytotoxicity upon MPMs at 2 uM | Cytotoxicity upon MPMs at 2 uM | 82 | 0 |  |  |  |  |  |  |  |  |
| O=C(CCl)Nc1cc(CO)cc(Nc2ccnc3cc(Cl)ccc23)c1 | Cytotoxicity upon MPMs at 6.3 uM | Cytotoxicity upon MPMs at 6.3 uM | 92 | 0 | 0 | Toxic | > 1000 |  |  |  |  |  |  |  |  |  |  |  |  |
| Nc1ccn(CC(=O)Nc2cc(CO)cc(Nc3ccnc4cc(Cl)ccc34)c2)n1 | Cytotoxicity upon MPMs at 6.3 uM | Cytotoxicity upon MPMs at 6.3 uM | 0 | 0 | 0 |  | 806 | Cytotoxicity upon MPMs at 6.3 uM |  |  |  |  |  |  |  |  |  |  |  |
| O=C(Nc1cc(CO)cc(Nc2ccnc3cc(Cl)ccc23)c1)c1ccccc1 | Cytotoxicity upon MPMs at 6.3 uM | Cytotoxicity upon MPMs at 6.3 uM | 0 | 0 | 0 |  | > 1000 | Cytotoxicity upon MPMs at 6.3 uM |  |  |  |  |  |  |  |  |  |  |  |
| O=C(CN1CCCCC1)Nc1cc(CNCc2ccc(Cl)cc2)cc(Nc2ccnc3cc(Cl)ccc23)c1 |  |  |  |  |  |  | 4.6 |  |  |  |  | 100 | 100 | 100 | Toxic | Cytotoxicity upon MPMs at 32 uM | Cytotoxicity upon MPMs at 32 uM |  |  |
| O=C(CN1CCOCC1)Nc1cc(CO)cc(Nc2ccnc3cc(Cl)ccc23)c1 | Cytotoxicity upon MPMs at 6.3 uM | Cytotoxicity upon MPMs at 6.3 uM | 0 | 0 | 0 |  | > 1000 | Cytotoxicity upon MPMs at 6.3 uM |  |  |  |  |  |  |  |  |  |  |  |
| CN1CCN(CC(=O)Nc2cc(CO)cc(Nc3ccnc4cc(Cl)ccc34)c2)CC1 | Cytotoxicity upon MPMs at 6.3 uM | Cytotoxicity upon MPMs at 6.3 uM | 0 | 0 | 0 |  | 344 | Cytotoxicity upon MPMs at 6.3 uM |  |  |  |  |  |  |  |  |  |  |  |
| CC(C)(C)NCC(=O)Nc1cc(CO)cc(Nc2ccnc3cc(Cl)ccc23)c1 | Cytotoxicity upon MPMs at 6.3 uM | Cytotoxicity upon MPMs at 6.3 uM | 0 | 0 | 0 |  | 50.9 | Cytotoxicity upon MPMs at 6.3 uM |  |  |  |  |  |  |  |  |  |  |  |
| O=C(CN1CCSC1)Nc1cc(CO)cc(Nc2ccnc3cc(Cl)ccc23)c1 | Cytotoxicity upon MPMs at 6.3 uM | Cytotoxicity upon MPMs at 6.3 uM | 0 | 0 | 0 |  | 588 | Cytotoxicity upon MPMs at 6.3 uM |  |  |  |  |  |  |  |  |  |  |  |
| O=C(CN1CCCCC1)Nc1cc(CN2CCCCC2)cc(Nc2ccnc3cc(Cl)ccc23)c1 |  |  |  |  |  |  | 10.2 |  |  |  |  | 43 | 100 | 100 | Toxic | Cytotoxicity upon MPMs at 32 uM | Cytotoxicity upon MPMs at 32 uM | 8.1 | 6.7 |
| CCN(CC)CC(=O)Nc1cc(CO)cc(Nc2ccnc3cc(Cl)ccc23)c1 | Cytotoxicity upon MPMs at 6.3 uM | Cytotoxicity upon MPMs at 6.3 uM | 0 | 0 | 0 | Toxic | 41.6 |  |  |  |  |  |  |  |  |  |  |  |  |
| Nc1cc(CO)cc(Nc2ccnc3cc(Cl)ccc23)c1 | Cytotoxicity upon MPMs at 2 uM | Cytotoxicity upon MPMs at 2 uM | 0 | 0 | 0 |  | 279 | Cytotoxicity upon MPMs at 2 uM | Cytotoxicity upon MPMs at 2 uM |  | 0 |  |  |  |  |  |  |  |  |
| O=C(CN1CCCCC1)Nc1cc(COC(=O)CN2CCCCC2)cc(Nc2ccnc3cc(Cl)ccc23)c1 |  |  |  |  | 0 |  | 54 |  |  | 93 | 0 |  |  |  |  |  |  |  |  |
| O=C(CN1CCCCC1)Nc1cc(COC(=O)CCN2CCCCC2)cc(Nc2ccnc3cc(Cl)ccc23)c1 |  | Cytotoxicity upon MPMs at 2 uM |  |  | 0 |  | 78.3 | Cytotoxicity upon MPMs at 2 uM | Cytotoxicity upon MPMs at 2 uM | 90 | 0 |  |  |  |  |  |  |  |  |
